# From ChEMBL document CHEMBL1158173, “Carbodithioic acid esters of fluoxetine, a novel class of dual-function spermicides” (2008)
# The source made the active and inactive calls. No cut-off for these calls is given here.
# System: Sporothrix schenckii
# Experiment: Antifungal activity against Sporothrix schenckii after 48 hrs by broth microdilution technique
# Format: functional
# Details: not given
Compound,Activity,MIC
CN(CCC(Oc1ccc(C(F)(F)F)cc1)c1ccccc1)C(=S)SCc1ccccc1 (stereo not drawn),inactive,–
CN(CCC(Oc1ccc(C(F)(F)F)cc1)c1ccccc1)CC(O)CSC(=S)N1CCOCC1 (stereo not drawn),–,25 µg/mL
CN(CCC(Oc1ccc(C(F)(F)F)cc1)c1ccccc1)C(=S)SCCN1CCCCC1 (stereo not drawn),–,6.25 µg/mL
CN(CCC(Oc1ccc(C(F)(F)F)cc1)c1ccccc1)C(=S)SCC(O)CN1CCCCCC1 (stereo not drawn),inactive,–
CN(CCC(Oc1ccc(C(F)(F)F)cc1)c1ccccc1)C(=S)[S-].[Na+] (stereo not drawn),inactive,–

# System: Candida albicans
# Experiment: Antifungal activity against Candida albicans MTCC 1346 after 48 hrs by broth microdilution technique
# Format: functional
# Details: MTCC 1346, 48 h
row,Compound,MIC
1,OC(Cn1cncn1)(Cn1cncn1)c1ccc(F)cc1F [FLUCONAZOLE],2 µg/mL

# System: Candida parapsilosis
# Experiment: (§1) Antifungal activity against Candida parapsilosis ATCC 22019 after 48 hrs by broth microdilution technique
# Format: functional
# Details: not given
row,Compound,Activity
1,CN(CCC(Oc1ccc(C(F)(F)F)cc1)c1ccccc1)C(=S)SCc1ccccc1 (stereo not drawn),inactive
2,CN(CCC(Oc1ccc(C(F)(F)F)cc1)c1ccccc1)C(=S)[S-].[Na+] (stereo not drawn),inactive

# Same assay, conditions: Lodderomyces parapsilosis, ATCC 22019, 48 h
row,Compound,MIC
1,CN(CCC(Oc1ccc(C(F)(F)F)cc1)c1ccccc1)CC(O)CSC(=S)N1CCOCC1 (stereo not drawn),50 µg/mL
2,CN(CCC(Oc1ccc(C(F)(F)F)cc1)c1ccccc1)C(=S)SCCN1CCCCC1 (stereo not drawn),1.56 µg/mL
3,CN(CCC(Oc1ccc(C(F)(F)F)cc1)c1ccccc1)C(=S)SCC(O)CN1CCCCCC1 (stereo not drawn),50 µg/mL

# System: Candida albicans
# Experiment: Antifungal activity against Candida albicans ATCC 6019 after 48 hrs by broth microdilution technique
# Format: functional
# Details: ATCC 6019, 48 h
row,Compound,MIC
1,OC(Cn1cncn1)(Cn1cncn1)c1ccc(F)cc1F [FLUCONAZOLE],0.25 µg/mL

# System: Candida parapsilosis
# Experiment: as §1
# Format: functional
# Details: Lodderomyces parapsilosis, ATCC 22019, 48 h
row,Compound,MIC
1,OC(Cn1cncn1)(Cn1cncn1)c1ccc(F)cc1F [FLUCONAZOLE],1 µg/mL

# System: Candida albicans
# Experiment: Antifungal activity against Candida albicans ATCC 66027 after 48 hrs by broth microdilution technique
# Format: functional
# Details: ATCC 66027, 48 h
row,Compound,MIC
1,OC(Cn1cncn1)(Cn1cncn1)c1ccc(F)cc1F [FLUCONAZOLE],0.25 µg/mL

# System: Pichia kudriavzevii
# Experiment: Antifungal activity against Candida krusei ATCC 6258 after 48 hrs by broth microdilution technique
# Format: functional
# Details: ATCC 6258, 48 h
row,Compound,MIC
1,OC(Cn1cncn1)(Cn1cncn1)c1ccc(F)cc1F [FLUCONAZOLE],4 µg/mL

# System: Candida albicans
# Experiment: Antifungal activity against Candida albicans ATCC 10231 after 48 hrs by broth microdilution technique
# Format: functional
# Details: ATCC 10231, 48 h
row,Compound,MIC
1,OC(Cn1cncn1)(Cn1cncn1)c1ccc(F)cc1F [FLUCONAZOLE],1 µg/mL

# System: Candida albicans
# Experiment: Antifungal activity against Candida albicans MTCC 183 after 48 hrs by broth microdilution technique
# Format: functional
# Details: MTCC 183, 48 h
row,Compound,MIC
1,OC(Cn1cncn1)(Cn1cncn1)c1ccc(F)cc1F [FLUCONAZOLE],0.5 µg/mL

# System: Candida albicans
# Experiment: Antifungal activity against Candida albicans after 48 hrs by broth microdilution technique
# Format: functional
# Details: not given
Compound,MIC,Activity
OC(Cn1cncn1)(Cn1cncn1)c1ccc(F)cc1F [FLUCONAZOLE],0.5 µg/mL,–
CN(CCC(Oc1ccc(C(F)(F)F)cc1)c1ccccc1)C(=S)SCc1ccccc1 (stereo not drawn),–,inactive
CN(CCC(Oc1ccc(C(F)(F)F)cc1)c1ccccc1)CC(O)CSC(=S)N1CCOCC1 (stereo not drawn),–,inactive
CN(CCC(Oc1ccc(C(F)(F)F)cc1)c1ccccc1)C(=S)SCCN1CCCCC1 (stereo not drawn),3.12 µg/mL,–
CN(CCC(Oc1ccc(C(F)(F)F)cc1)c1ccccc1)C(=S)SCC(O)CN1CCCCCC1 (stereo not drawn),50 µg/mL,–
CN(CCC(Oc1ccc(C(F)(F)F)cc1)c1ccccc1)C(=S)[S-].[Na+] (stereo not drawn),–,inactive

# System: Candida albicans
# Experiment: Antifungal activity against Candida albicans ATCC 10453 after 48 hrs by broth microdilution technique
# Format: functional
# Details: ATCC 10453, 48 h
row,Compound,MIC
1,OC(Cn1cncn1)(Cn1cncn1)c1ccc(F)cc1F [FLUCONAZOLE],1 µg/mL

# System: not listed separately
# Experiment: (§2) Spermicidal activity in liquefied human semen assessed as drug level required to kill 100% sperm in 20 seconds
# Format: functional
# Details: not given
row,Compound,MEC
1,CN(CCC(Oc1ccc(C(F)(F)F)cc1)c1ccccc1)C(=S)SCc1ccccc1 (stereo not drawn),1%
2,CN(CCC(Oc1ccc(C(F)(F)F)cc1)c1ccccc1)C(=S)SCCN1CCCCC1 (stereo not drawn),1%
3,CN(CCC(Oc1ccc(C(F)(F)F)cc1)c1ccccc1)C(=S)SCC(O)CN1CCCCCC1 (stereo not drawn),0.5%
4,CN(CCC(Oc1ccc(C(F)(F)F)cc1)c1ccccc1)C(=S)[S-].[Na+] (stereo not drawn),1%

# System: Sperm
# Experiment: as §2
# Format: functional
# Details: not given
row,Compound,Activity
1,CN(CCC(Oc1ccc(C(F)(F)F)cc1)c1ccccc1)CC(O)CSC(=S)N1CCOCC1 (stereo not drawn),inactive

# System: Trichomonas vaginalis
# Experiment: Antitrichomonas activity against Trichomonas vaginalis after 48 hrs by trypan blue staining
# Format: functional
# Details: not given
# Method in brief: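 Trichomonas vaginalis was grown in TYM medium and used in log phase, one day after routine subculture. Compounds in DMSO stock were serially diluted in TYM medium, with DMSO/TYM as vehicle control. Wells received 5 × 10³ trophozoites and were incubated anaerobically at 37 °C. Viability was scored daily by trypan blue and cell counts, and MIC was read at 48 h. Finer dilutions were then retested, and the final MIC was taken from a concentration versus viable-trophozoite-number curve.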
row,Compound,MIC
1,CN(CCC(Oc1ccc(C(F)(F)F)cc1)c1ccccc1)C(=S)SCc1ccccc1 (stereo not drawn),> 200 µg/mL
2,CN(CCC(Oc1ccc(C(F)(F)F)cc1)c1ccccc1)C(=S)SCCN1CCCCC1 (stereo not drawn),13.5 µg/mL
3,CN(CCC(Oc1ccc(C(F)(F)F)cc1)c1ccccc1)C(=S)SCC(O)CN1CCCCCC1 (stereo not drawn),> 200 µg/mL
4,CN(CCC(Oc1ccc(C(F)(F)F)cc1)c1ccccc1)C(=S)[S-].[Na+] (stereo not drawn),96 µg/mL

# System: Trichophyton mentagrophytes
# Experiment: Antifungal activity against Trichophyton mentagrophytes after 48 hrs by broth microdilution technique
# Format: functional
# Details: not given
Compound,Activity,MIC
CN(CCC(Oc1ccc(C(F)(F)F)cc1)c1ccccc1)C(=S)SCc1ccccc1 (stereo not drawn),inactive,–
CN(CCC(Oc1ccc(C(F)(F)F)cc1)c1ccccc1)CC(O)CSC(=S)N1CCOCC1 (stereo not drawn),–,12.5 µg/mL
CN(CCC(Oc1ccc(C(F)(F)F)cc1)c1ccccc1)C(=S)SCCN1CCCCC1 (stereo not drawn),–,6.25 µg/mL
CN(CCC(Oc1ccc(C(F)(F)F)cc1)c1ccccc1)C(=S)SCC(O)CN1CCCCCC1 (stereo not drawn),–,25 µg/mL
CN(CCC(Oc1ccc(C(F)(F)F)cc1)c1ccccc1)C(=S)[S-].[Na+] (stereo not drawn),inactive,–

# System: Cryptococcus neoformans
# Experiment: Antifungal activity against Cryptococcus neoformans after 48 hrs by broth microdilution technique
# Format: functional
# Details: not given
Compound,Activity,MIC
CN(CCC(Oc1ccc(C(F)(F)F)cc1)c1ccccc1)C(=S)SCc1ccccc1 (stereo not drawn),inactive,–
CN(CCC(Oc1ccc(C(F)(F)F)cc1)c1ccccc1)CC(O)CSC(=S)N1CCOCC1 (stereo not drawn),inactive,–
CN(CCC(Oc1ccc(C(F)(F)F)cc1)c1ccccc1)C(=S)SCCN1CCCCC1 (stereo not drawn),–,1.56 µg/mL
CN(CCC(Oc1ccc(C(F)(F)F)cc1)c1ccccc1)C(=S)SCC(O)CN1CCCCCC1 (stereo not drawn),inactive,–
CN(CCC(Oc1ccc(C(F)(F)F)cc1)c1ccccc1)C(=S)[S-].[Na+] (stereo not drawn),–,25 µg/mL

# System: Aspergillus fumigatus
# Experiment: Antifungal activity against Aspergillus fumigatus after 48 hrs by broth microdilution technique
# Format: functional
# Details: not given
Compound,Activity,MIC
CN(CCC(Oc1ccc(C(F)(F)F)cc1)c1ccccc1)C(=S)SCc1ccccc1 (stereo not drawn),inactive,–
CN(CCC(Oc1ccc(C(F)(F)F)cc1)c1ccccc1)CC(O)CSC(=S)N1CCOCC1 (stereo not drawn),inactive,–
CN(CCC(Oc1ccc(C(F)(F)F)cc1)c1ccccc1)C(=S)SCCN1CCCCC1 (stereo not drawn),–,12.5 µg/mL
CN(CCC(Oc1ccc(C(F)(F)F)cc1)c1ccccc1)C(=S)SCC(O)CN1CCCCCC1 (stereo not drawn),–,25 µg/mL
CN(CCC(Oc1ccc(C(F)(F)F)cc1)c1ccccc1)C(=S)[S-].[Na+] (stereo not drawn),inactive,–
